Hits are enriched below; roughly 3.6% of the tested compounds scored in any of these assays.
Measles CPE – protection of cells from measles virus. Measles virus-infected cells, CPE protection, absorbance. protection (pct of control), % at 4 µM. actives 1.5% (n = 140,000). AID 841; in the data active means protection mostly above about 24%, no sharp cut-off; inactive means mostly below about 26%
Yeast lifespan up – extends the lifespan of yeast. AID 775. actives 0.68% (n = 130,000). S. cerevisiae growth with nicotinamide, OD615; deaD strain in restrictive glucose medium. inhibition of the nicotinamide effect, % at 10 µM;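 active means inhibition above a set limit, placed 3 SD over the median of all compounds, cut at about 26% in these data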;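 further: 0% = nicotinamide-treated wells and 100% = cells grown without nicotinamide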
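assay system = DeaD-strain S. cerevisiae | buffer or medium = restrictive glucose medium | reagent = 1.5 mM nicotinamide | compound = 10 µM single point, 0.25% DMSO | incubation = 48 h compound exposure at 30 °C, humidified | signal = OD615 measurement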
RAM network inh – blocks the yeast RAM network; actives 1.8% (n = 190,000); inhibition, % at 50 µM; AID 868; S. cerevisiae dse1pr::URA3 reporter, 5-FOA growth OD615, 2 d; analog-sensitive cbk1-as2 kinase mutant strain;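 active means inhibition above a set limit, 3 SD over mean compound inhibition, cut at about 8.4% in these data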;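 further: 0% = DMSO-only wells with no growth and 100% = 10 µM 1-NA-PP1 full growth; inhibition rescues growth on 5-FOA so higher OD means more RAM inhibition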
BB579 growth dn – reduces growth of yeast BB579 in restrictive medium; S. cerevisiae BB579 growth, OD615, 48 h; inhibition, % at 10 µM; actives 0.51% (n = 140,000);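 active means inhibition above a set limit, 3 SD over the mean compound inhibition, cut at about 44% in these data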
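System: Saccharomyces cerevisiae DeaD strain BB579, replicative lifespan model yeast. Buffer or medium: restrictive glucose-based CSMM-D medium. Doses: one dose, 10 µM compound with 0.25% DMSO. Timing: 4 h preincubation and 48 h exposure at 30 °C. Detection: turbidity as optical density at 615 nm. Benchmarks: amphotericin B 10 µg/mL, positive.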
* hit, by the source's call.

What do the screens show for `COc1ccc(N2CS(=O)CC2=O)cc1` (configuration not stated)?
RAM network inh: 1

Results for O=C(O)c1cc([N+](=O)[O-])cc2c1nnn2O ?
RAM network inh: -1

Results for CC(NS(=O)(=O)c1ccc(Br)cc1)C(c1cccs1)N1CCN(C)CC1 (configuration not stated) ?
Measles CPE: 27*; Yeast lifespan up: -12; RAM network inh: 2; BB579 growth dn: -44

Results for COC(=O)c1ccc2c(=O)n(-c3ccc(OC)cc3)c(=S)[nH]c2c1 ?
RAM network inh: 4

What do the screens show for `Cc1ccc(Nc2nc(N)nc(CSc3nc4ccccc4s3)n2)cc1`?
Measles CPE: 4; Yeast lifespan up: -20; RAM network inh: 9.8*; BB579 growth dn: -71

How did O=C(Nc1ccc(Cl)c(Cl)c1)OCCNC(=O)c1ccncc1 do in these assays?
RAM network inh: 4

What do the screens show for `O=C(Nc1cccc(O)c1)c1ccccc1[N+](=O)[O-]`?
RAM network inh: 1

How did CCOC(=O)C(C)(C)NS(=O)(=O)c1ccc(Cl)c([N+](=O)[O-])c1 do in these assays?
Measles CPE: 16; Yeast lifespan up: -3; RAM network inh: 2; BB579 growth dn: -6

How did CN1CCN(CCCNC(=O)Nc2cccc3ccccc23)CC1 do in these assays?
Measles CPE: 44*; Yeast lifespan up: -10; RAM network inh: 1; BB579 growth dn: -7

How did Nc1ccc(C(=O)OCC(=O)N2CCc3ccccc3C2)cc1[N+](=O)[O-] do in these assays?
Measles CPE: 39; Yeast lifespan up: -7; RAM network inh: 2; BB579 growth dn: 0

Results for Cc1ccccc1C(=O)c1cccn1CC(=O)NC(C)c1ccc2c(c1)OCCO2 (configuration not stated) ?
RAM network inh: 3

Results for COc1cc(O)c2c(c1)OC(C)(C)CC2=O ?
Measles CPE: 0; Yeast lifespan up: -11; RAM network inh: 1; BB579 growth dn: -15

How did O=C1C=C(c2ccccc2)C(=O)N1Nc1ccccc1 do in these assays?
Measles CPE: 1; Yeast lifespan up: 5; RAM network inh: -1; BB579 growth dn: 44*

What do the screens show for `Cc1cccc(NC(NC(=O)Cc2ccccc2)C(Cl)(Cl)Cl)c1` (configuration not stated)?
Measles CPE: 58*; Yeast lifespan up: 8; RAM network inh: 2; BB579 growth dn: -20

Results for CCN(CC)S(=O)(=O)c1ccc(C2=NOC3(C2)N(C)c2ccccc2C3(C)C)cc1 (configuration not stated) ?
Measles CPE: 38*; Yeast lifespan up: 3; RAM network inh: 6; BB579 growth dn: -33

What do the screens show for `O=Nc1ccc(NOC(=O)c2ccccc2)cc1`?
Measles CPE: 5; Yeast lifespan up: -4; RAM network inh: 2; BB579 growth dn: 5

Results for COc1ccc(CCn2c(C(C)C)nc3c(c(=O)c4ccccc4n3C)c2=O)cc1 ?
Measles CPE: 9; Yeast lifespan up: 27*; RAM network inh: 8.9*; BB579 growth dn: -34

What do the screens show for `O=C(Nc1nccs1)c1ccc(NC(=O)C2CC=CCC2C(=O)O)cc1` (configuration not stated)?
RAM network inh: 7

How did Cc1cc(C)c(C#N)c(SCc2nnc(-c3ccccc3[N+](=O)[O-])o2)n1 do in these assays?
RAM network inh: 11*

What do the screens show for `COC(=O)c1cccc(NC(=S)Nc2cc(Cl)ccc2OC)c1`?
RAM network inh: 0

Results for CC(C)(C)C(O)(CC#CCN1CCCC1)c1ccccc1 (configuration not stated) ?
RAM network inh: 0

What do the screens show for `Cn1c(CNS(=O)(=O)c2ccc(F)cc2)n[nH]c1=S`?
Measles CPE: 43*; Yeast lifespan up: 0; RAM network inh: 1; BB579 growth dn: -34

What do the screens show for `O=C(NCCc1c[nH]c2ccccc12)C(F)(F)F`?
Measles CPE: 45*; Yeast lifespan up: -22; RAM network inh: 3; BB579 growth dn: -21

What do the screens show for `CC(=O)Nc1ccc(N(C(=O)c2ccco2)C(C(=O)NC2CCCC2)c2ccc(N3CCOCC3)cc2)cc1` (configuration not stated)?
RAM network inh: 2

What do the screens show for `CC1CCc2sc(C(=O)OCC(=O)NCc3ccc(F)cc3)cc2C1` (configuration not stated)?
Measles CPE: 12; Yeast lifespan up: 8; RAM network inh: 5; BB579 growth dn: -44

How did O=C(NCC1CCCO1)c1csc(Nc2cccc3ccccc23)n1 (configuration not stated) do in these assays?
RAM network inh: 1

How did COc1cccc(/C=N/NC(=O)c2ccc(COc3ccc(Cl)cc3Cl)o2)c1 do in these assays?
Measles CPE: 52*; Yeast lifespan up: -14; RAM network inh: 1; BB579 growth dn: -8

Results for CC1Cn2c(nc(=O)c3c2NCN(CCc2ccccc2)C3)S1 (configuration not stated) ?
RAM network inh: -1

How did COc1ccc(/C=C2\N=C(SC)SC2=O)cc1OC do in these assays?
Measles CPE: 40*; Yeast lifespan up: -11; RAM network inh: 3; BB579 growth dn: -52

Results for CC(=O)OC(C(=O)NCCN1CCOCC1)c1c(F)cccc1F (configuration not stated) ?
RAM network inh: 0

How did C=CCN1C(=O)C(Cc2ccccc2)SC1=Nc1ccc(C(=O)O)cc1 (configuration not stated) do in these assays?
Measles CPE: 18; Yeast lifespan up: 1; RAM network inh: 2; BB579 growth dn: -3

What do the screens show for `Cc1ccc2nc(Nc3ccccc3)c(/C=N/O)c(=O)n2c1`?
Measles CPE: 1; Yeast lifespan up: 27*; RAM network inh: 1; BB579 growth dn: -23

How did CC(C)N1CCN(Cc2cccc(-n3cccn3)c2)CC1CCO (configuration not stated) do in these assays?
RAM network inh: 3

How did CC1(C)CC(=O)C(C(=O)C2CCN(S(=O)(=O)c3ccccc3)CC2)C(=O)C1 do in these assays?
RAM network inh: 0

What do the screens show for `Cc1ccc2c(c1)c(N=Nc1cccc(C(=O)O)c1)c(O)n2C`?
RAM network inh: 3

What do the screens show for `CCSc1nc2ccccc2n1C(=O)/C=C/c1ccc(OC)c(OC)c1`?
Measles CPE: 0; Yeast lifespan up: 6; RAM network inh: 10*; BB579 growth dn: -40

Results for CC(=O)Nc1cccc(-c2csc(NCc3ccco3)n2)c1 ?
Measles CPE: 27*; Yeast lifespan up: -7; RAM network inh: 0; BB579 growth dn: -50

How did Cc1ccc([N+](=O)[O-])cc1NC(=O)C(Sc1ccccc1)c1ccccc1 (configuration not stated) do in these assays?
Measles CPE: 9; Yeast lifespan up: -1; RAM network inh: 9.1*; BB579 growth dn: -53

How did Cc1noc(C)c1COC(=O)Cc1ccc(Cl)cc1 do in these assays?
Measles CPE: 48*; Yeast lifespan up: 2; RAM network inh: 1; BB579 growth dn: -21

Results for CC1(C)NC(=O)N(CC(O)COc2ccc(N3C(=O)c4ccccc4C3=O)cc2)C1=O (configuration not stated) ?
Measles CPE: 47*; Yeast lifespan up: 0; RAM network inh: 2; BB579 growth dn: -3

Source: PubChem (several laboratories)
